The text below walks through data of ChEMBL document CHEMBL4118202, “Chiral analogues of (+)-cyclazosin as potent α1B-adrenoceptor selective antagonist” (Bioorg Med Chem, 2018).

For test [1], the species on record is Rattus norvegicus. Put plainly: Selectivity ratio of compound effect for antagonism of alpha1D adrenergic receptor in Wistar rat thoracic aorta to compound effect for antagonism of alpha1A adrenergic receptor in Wistar rat prostatic rat vas deferens. The essentials: (§1)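 Ratio taken as the antilog of the difference between rat tissue pA2 or pKB values for the two subtypes (vas deferens α1A, spleen α1B, aorta α1D organ-bath antagonism).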

The species named for test [2] is Homo sapiens. Put plainly: Selectivity ratio of compound effect for displacement of [3H]prazosin from human alpha1B adrenergic receptor expressed in CHO cell membranes to compound effect for displacement of [3H]prazosin from human alpha1A adrenergic receptor expressed in CHO cell membranes. The essentials:
(§2)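 Ratio taken as the antilog of the difference between pKi values from [3H]prazosin displacement at human α1 subtypes expressed in CHO membranes.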
For orientation: Loss of bound radioactivity is the signal in a displacement assay; it reports binding, not function.

The species named for test [3] is Homo sapiens. Put plainly: Selectivity ratio of compound effect for displacement of [3H]prazosin from human alpha1B adrenergic receptor expressed in CHO cell membranes to compound effect for displacement of [3H]prazosin from human alpha1D adrenergic receptor expressed in CHO cell membranes. The essentials: as §2
Test [4] is filed under the species Rattus norvegicus. The experiment in a line: Selectivity ratio of compound effect for antagonism of alpha1B adrenergic receptor in Wistar rat spleen to compound effect for antagonism of alpha1A adrenergic receptor in Wistar rat prostatic rat vas deferens. A digest of the protocol:
as §1

In test [5] the target is T1, Alpha-1A adrenergic receptor (Homo sapiens, UniProt P35348).
T1 sequence (P35348 whole entry): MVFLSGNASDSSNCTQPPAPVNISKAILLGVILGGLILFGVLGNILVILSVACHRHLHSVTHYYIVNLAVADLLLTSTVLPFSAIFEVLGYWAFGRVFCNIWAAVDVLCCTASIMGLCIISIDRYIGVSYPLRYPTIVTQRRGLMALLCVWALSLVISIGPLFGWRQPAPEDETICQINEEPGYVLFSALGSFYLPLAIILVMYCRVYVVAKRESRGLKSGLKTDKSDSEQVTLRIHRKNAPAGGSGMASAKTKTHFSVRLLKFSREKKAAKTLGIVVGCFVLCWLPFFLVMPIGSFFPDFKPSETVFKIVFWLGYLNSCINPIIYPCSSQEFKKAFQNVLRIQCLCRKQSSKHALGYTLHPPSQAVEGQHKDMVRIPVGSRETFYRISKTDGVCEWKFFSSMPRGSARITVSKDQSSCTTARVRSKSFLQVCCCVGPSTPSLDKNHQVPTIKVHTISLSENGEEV
The experiment in a line: Displacement of [3H]prazosin from human alpha1A adrenergic receptor expressed in CHO cell membranes after 30 mins by rapid filtration method. The essentials:
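Membranes (30 μg protein) from CHO cells stably transfected with the human α1a, α1b or α1d receptor. Incubated 30 min at 25 °C in 50 mM Tris-HCl pH 7.4 with 0.1–0.4 nM [3H]prazosin and competitor 1 pM–10 μM. Nonspecific binding defined by 10 μM phentolamine. Stopped by rapid filtration through PEI-treated filters. IC50 converted to Ki by Cheng-Prusoff; pKi from 2–3 experiments in triplicate.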

Test [6] deals with T2, Alpha-1A adrenergic receptor (Rattus norvegicus, UniProt P43140).
T2 sequence (P43140 whole entry): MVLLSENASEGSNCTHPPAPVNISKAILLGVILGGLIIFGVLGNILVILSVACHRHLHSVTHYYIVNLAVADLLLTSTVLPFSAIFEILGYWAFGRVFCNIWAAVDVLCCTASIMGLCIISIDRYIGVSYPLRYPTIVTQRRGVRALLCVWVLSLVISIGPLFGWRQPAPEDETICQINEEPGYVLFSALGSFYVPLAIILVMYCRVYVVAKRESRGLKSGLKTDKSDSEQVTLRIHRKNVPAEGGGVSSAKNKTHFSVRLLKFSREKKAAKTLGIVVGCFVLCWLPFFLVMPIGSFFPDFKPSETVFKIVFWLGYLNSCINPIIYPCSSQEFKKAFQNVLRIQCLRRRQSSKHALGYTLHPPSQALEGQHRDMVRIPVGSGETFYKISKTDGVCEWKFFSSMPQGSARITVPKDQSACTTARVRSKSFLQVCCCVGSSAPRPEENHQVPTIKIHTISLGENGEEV
Put plainly: Antagonist activity at alpha1A adrenergic receptor in Wistar rat prostatic rat vas deferens assessed as inhibition of noradrenaline-induced contraction preincubated for 30 mins followed by noradrenaline addition measured after 45 mins in presence of cocaine hydrochloride. To be noted: read-out: pA2 (converted). The class given is functional. The essentials: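 Prostatic rat vas deferens, 2 cm portions, held at 0.35 g in Tyrode (pH 7.4, 37 °C, 95% O2/5% CO2). Cocaine 10 μM added 20 min before the agonist. Tissue equilibrated 45 min and primed twice with 10 μM noradrenaline. Isotonic cumulative noradrenaline curves were run before and after 30 min antagonist. pA2 came from Schild plots (≥3 concentrations); otherwise pKB (van Rossum). n ≥ 4.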

For test [7], the target named is T3, Alpha-1D adrenergic receptor (Rattus norvegicus, UniProt P23944).
T3 sequence (P23944 whole entry): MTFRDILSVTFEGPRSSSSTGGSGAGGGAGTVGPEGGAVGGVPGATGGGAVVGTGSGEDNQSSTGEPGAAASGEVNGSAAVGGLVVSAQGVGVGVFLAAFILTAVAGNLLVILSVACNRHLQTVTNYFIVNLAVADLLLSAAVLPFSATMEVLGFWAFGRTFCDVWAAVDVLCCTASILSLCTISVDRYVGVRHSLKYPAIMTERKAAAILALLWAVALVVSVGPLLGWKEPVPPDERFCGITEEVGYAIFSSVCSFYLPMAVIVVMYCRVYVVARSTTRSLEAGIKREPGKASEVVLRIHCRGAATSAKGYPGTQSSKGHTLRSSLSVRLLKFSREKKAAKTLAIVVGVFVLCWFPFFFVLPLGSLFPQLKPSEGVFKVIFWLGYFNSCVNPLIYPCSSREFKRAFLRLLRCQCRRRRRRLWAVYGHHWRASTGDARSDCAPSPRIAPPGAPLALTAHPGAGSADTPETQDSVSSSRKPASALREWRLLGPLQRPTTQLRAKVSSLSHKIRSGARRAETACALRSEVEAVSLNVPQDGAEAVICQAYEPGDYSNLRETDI
The experiment in a line: Antagonist activity at alpha1D adrenergic receptor in Wistar rat thoracic aorta assessed as inhibition of noradrenaline-induced contraction measured after 30 mins in presence of cocaine hydrochloride and beta-adrenoceptor blocker propranolol hydrochloride. The note with it: read-out: pA2 (converted). The class given is functional. The essentials: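 Helical thoracic aorta strips, endothelium removed (checked by loss of acetylcholine relaxation), in Krebs at 1 g, equilibrated ≥2 h. Isometric cumulative noradrenaline curves at 1 h intervals; the second served as control, the third followed 30 min antagonist.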

Structures are written as SMILES.

As a reminder, the Ki is the dissociation constant of the complex between target and ligand, obtained from inhibition or displacement. Lower therefore signals a stronger hold on the target. Regarding `CCCN(CCC)c1nc(N2CCN(C(=O)c3ccco3)[C@H]3CCCC[C@H]32)nc2cc(OC)c(OC)cc12`, the Selectivity ratio in the test filed under Rattus norvegicus [1] came to 2; in the test filed under Homo sapiens [2], 74; in the test listed under Homo sapiens [3], 17; in the test listed under Rattus norvegicus [4], 93. In test [5], this compound gave a Ki of 22.4 nM.
For `COc1cc2nc(N3CCN(C(=O)OCc4ccccc4)[C@H]4CCCC[C@H]43)nc(N)c2cc1OC`, the Selectivity ratio in the test filed under Rattus norvegicus [1] came out at 3; in the test listed under Homo sapiens [2], 14; in the test listed under Homo sapiens [3] it was 11; in the test filed under Rattus norvegicus [4], 457. Besides, the Kb in test [6] is 776 nM; in test [7], 240 nM. Also, in test [5], the affinity corresponds to a Ki of 5.5 nM.
As for `CCCCCC(=O)N1CCN(c2nc(N)c3cc(OC)c(OC)cc3n2)[C@@H]2CCCC[C@@H]21`, the Selectivity ratio was found to be 0.6 in the test filed under Rattus norvegicus [1], 6 in the test listed under Homo sapiens [2], 4 in the test filed under Homo sapiens [3] and 9 in the test filed under Rattus norvegicus [4]. Further, the Kb in test [7] is 155 nM. The compound also gave a Ki in test [5] of 5.75 nM.
On to `COc1cc2nc(N3CCN(C(C)=O)[C@@H]4CCCC[C@@H]43)nc(N)c2cc1OC`, for which the Selectivity ratio was 20 in the test filed under Rattus norvegicus [1], 12 in the test listed under Homo sapiens [2], 0.2 in the test filed under Homo sapiens [3] and 72 in the test listed under Rattus norvegicus [4]. Besides, the Kb in test [6] is 44.7 nM; in test [7] it was 2.19 nM. Besides, the affinity in test [5] corresponds to a Ki of 9.12 nM.
Regarding `COc1cc2nc(N3CCN(C(=O)Cc4ccc5ccccc5c4)[C@H]4CCCC[C@H]43)nc(N)c2cc1OC`, the Selectivity ratio in the test listed under Rattus norvegicus [1] came out at 2; in the test filed under Homo sapiens [2] it was 14; in the test listed under Homo sapiens [3], 2; in the test filed under Rattus norvegicus [4] it was 30. The Kb in test [7] was 135 nM. This compound gave a Ki in test [5] of 17 nM.
With `COc1cc2nc(N3CCN(C(C)=O)[C@H]4CCCC[C@H]43)nc(N)c2cc1OC`, the Selectivity ratio was 2 in the test listed under Rattus norvegicus [1], 25 in the test listed under Homo sapiens [2], 12 in the test listed under Homo sapiens [3] and 1000 in the test listed under Rattus norvegicus [4]. The figures for the Kb in test [6] and in test [7] were 3020 nM and 1700 nM, respectively. The compound further showed a Ki in test [5] of 224 nM.
Take `COc1cc2nc(N3CCN(C(=O)C4COc5ccccc5O4)[C@H]4CCCC[C@H]43)nc(N)c2cc1OC` (single isomer, unassigned; (-)) [CYCLODOXAZOSIN]: the Selectivity ratio worked out at 3 in the test filed under Rattus norvegicus [1] and 81 in the test listed under Rattus norvegicus [4]. The Kb in test [6] is 200 nM.
As to `COc1cc2nc(N3CCN(C(=O)C(C)(C)C)[C@H]4CCCC[C@H]43)nc(N)c2cc1OC`, the Selectivity ratio in the test filed under Rattus norvegicus [1] came out at 0.5; in the test filed under Homo sapiens [2], 9; in the test filed under Homo sapiens [3], 8; in the test listed under Rattus norvegicus [4], 12. Moreover, the Kb in test [7] is 141 nM. The affinity in test [5], expressed as Ki, was 6.61 nM.
Turning to `CCCN(CCC)c1nc(N2CCN(C(=O)c3ccco3)[C@@H]3CCCC[C@@H]32)nc2cc(OC)c(OC)cc12`, the Selectivity ratio in the test filed under Rattus norvegicus [1] was found to be 1; in the test filed under Homo sapiens [2], 15; in the test listed under Homo sapiens [3], 0.5; in the test filed under Rattus norvegicus [4], 1. Also, the Kb in test [7] was 58.9 nM. For the same compound, the Ki in test [5] is 1.86 nM.
For the compound `COc1cc2nc(N3CCN(C(=O)COc4c(OC)cccc4C(C)C)[C@H]4CCCC[C@H]43)nc(N)c2cc1OC`, the Selectivity ratio in the test filed under Rattus norvegicus [1] amounted to 3; in the test listed under Homo sapiens [2] it was 6; in the test filed under Homo sapiens [3] it was 3; in the test filed under Rattus norvegicus [4] it was 0.8. Besides, the Kb is 151 nM in test [6] and 58.9 nM in test [7]. The compound further showed a Ki in test [5] of 0.871 nM.
On to `COc1cc2nc(N3CCN(C(=O)OCc4ccccc4)[C@@H]4CCCC[C@@H]43)nc(N)c2cc1OC`, for which the Selectivity ratio worked out at 31 in the test filed under Rattus norvegicus [1], 3 in the test listed under Homo sapiens [2], 0.2 in the test filed under Homo sapiens [3] and 9 in the test listed under Rattus norvegicus [4]. The values for the Kb in test [6] and in test [7] were 16.2 nM and 0.525 nM, respectively. The compound also gave a Ki in test [5] of 0.501 nM.
